Series [1] concerns the target T1, ATP-dependent translocase ABCB1 (Homo sapiens, UniProt P08183). The series can be described thus: Reversal of MDR1-mediated doxorubicin resistance in multidrug resistant human NCI-H460 cells assessed as combination index at 5 uM after 72 hrs by SRB assay. As to conditions: nci-h460, 72 h. (The SRB assay estimates cell density from bound dye.)
Series [2] has as its target T1, ATP-dependent translocase ABCB1. Nature of the series: Reversal of MDR1-mediated paclitaxel resistance in multidrug resistant human NCI-H460 cells assessed as combination index at 1 uM after 72 hrs by SRB assay. Particulars: nci-h460, 72 h. The format is cell-based. Put shortly:
(§1)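 Resistant NCI-H460/R cells received 1, 2.5 or 5 μM compound simultaneously with 0.0055 μM paclitaxel for 72 h. Growth was read by SRB assay. Relative reversion = IC50 of paclitaxel / IC50 of the combination. Interaction was scored by the combination index method (median effect, multiple drug effect equation).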

Series [3] shares this target. The series can be described thus: Reversal of MDR1-mediated paclitaxel resistance in multidrug resistant human NCI-H460 cells assessed as combination index at 2.5 uM after 72 hrs by SRB assay. The format is cell-based. As to conditions: nci-h460, 72 h. Put shortly: as §1
The target is the same in series [4]. The series can be described thus: Reversal of MDR1-mediated paclitaxel resistance in multidrug resistant human NCI-H460 cells assessed as combination index at 5 uM after 72 hrs by SRB assay. Format: cell-based. Particulars: nci-h460, 72 h. In a few lines: as §1
Series [5] relates to NCI-H460. The series can be described thus: Anticancer activity against multidrug resistant human NCI-H460 cells after 72 hrs by SRB assay. The format is functional, cell-based. As to conditions: NCI-H460, 72 h. Put shortly:
(§2)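 Cells were seeded in 96-well plates and left overnight: NCI-H460 and DLD-1 at 2000 cells/well, U-87 MG and NCI-H460/R at 4000 cells/well. NCI-H460/R was selected from NCI-H460 and kept in 100 nM doxorubicin. Compound exposure lasted 72 h. Cellular protein was stained with sulforhodamine B, and IC50 was obtained by linear regression.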

In the next series the test system is DLD-1. The series can be described thus: Anticancer activity against human DLD1 cells after 72 hrs by SRB assay. As to conditions: DLD-1, 72 h. Format: functional, cell-based. Put shortly:
as §2

Series [6] concerns NCI-H460. The series can be described thus: Anticancer activity against human NCI-H460 cells after 72 hrs by SRB assay. Format: functional, cell-based. Particulars: NCI-H460, 72 h. Put shortly: as §2
A short description of series [7]: Anticancer activity against human U87MG cells after 72 hrs by SRB assay. As to conditions: U-87 MG. Format: functional, cell-based, U-87MG ATCC. Put shortly: as §2
The target in series [8] is T1, ATP-dependent translocase ABCB1. The series can be described thus: Reversal of MDR1-mediated paclitaxel resistance in multidrug resistant human NCI-H460 cells assessed as Rho123 accumulation at 20 uM after 30 mins by FACScalibur flow cytometry relative to control. Format: cell-based. Particulars: nci-h460, 0.5 h. In a few lines: (§3)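 NCI-H460/R cells were grown to 80% confluence, trypsinized and resuspended in medium containing Rho123. They were treated with compound at 5 or 20 μM for 30 min at 37 °C in 5% CO2, and Rho123 fluorescence (FL2-H) was read by flow cytometry. FAR = FL2-H of treated MDR cells / FL2-H of untreated MDR control.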
(In general: In flow cytometry, cells or beads pass a laser one at a time.)

Series [9] shares this target. Nature of the series: Reversal of MDR1-mediated paclitaxel resistance in human NCI-H460 cells assessed as ratio of compound IC50 to IC50 of paclitaxel at 1 uM after 72 hrs by SRB assay. Format: cell-based. As to conditions: nci-h460, 72 h. In a few lines:
as §1

The target is the same in series [10]. Nature of the series: Reversal of MDR1-mediated paclitaxel resistance in multidrug resistant human NCI-H460 cells assessed as Rho123 accumulation at 5 uM after 30 mins by FACScalibur flow cytometry relative to control. The format is cell-based. As to conditions: nci-h460, 0.5 h. Put shortly: as §3
Series [11] shares this target. Nature of the series: Reversal of MDR1-mediated paclitaxel resistance in human NCI-H460 cells assessed as ratio of compound IC50 to IC50 of paclitaxel at 2.5 uM after 72 hrs by SRB assay. The format is cell-based. Particulars: nci-h460, 72 h. Put shortly: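 Growth was read by SRB assay. Relative reversion = IC50 of paclitaxel / IC50 of the combination. Interaction was scored by the combination index method (median effect, multiple drug effect equation).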

Series [12] has the same target. Nature of the series: Reversal of MDR1-mediated doxorubicin resistance in human NCI-H460 cells assessed as ratio of compound IC50 to IC50 of paclitaxel at 5 uM after 72 hrs by SRB assay. Format: cell-based. Particulars: nci-h460, 72 h, in the assay text read “IC50 of doxorubicin” for “IC50 of paclitaxel”. In a few lines: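 NCI-H460/R cells received 5 μM compound simultaneously with 0.055 μM doxorubicin for 72 h, read by SRB. Relative reversion = IC50 of doxorubicin alone / IC50 of the combination. Values are the mean ± standard deviation of five independent experiments, with IC50 by linear regression.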

A word on the IC30: it is the concentration at which the effect reaches the 30% level. Lower therefore signals an effect from little substance. A word on the IC50: it is the concentration that gives 50% inhibition. Low values mean higher potency, high ones lower potency.

T1 sequence (P08183 whole entry): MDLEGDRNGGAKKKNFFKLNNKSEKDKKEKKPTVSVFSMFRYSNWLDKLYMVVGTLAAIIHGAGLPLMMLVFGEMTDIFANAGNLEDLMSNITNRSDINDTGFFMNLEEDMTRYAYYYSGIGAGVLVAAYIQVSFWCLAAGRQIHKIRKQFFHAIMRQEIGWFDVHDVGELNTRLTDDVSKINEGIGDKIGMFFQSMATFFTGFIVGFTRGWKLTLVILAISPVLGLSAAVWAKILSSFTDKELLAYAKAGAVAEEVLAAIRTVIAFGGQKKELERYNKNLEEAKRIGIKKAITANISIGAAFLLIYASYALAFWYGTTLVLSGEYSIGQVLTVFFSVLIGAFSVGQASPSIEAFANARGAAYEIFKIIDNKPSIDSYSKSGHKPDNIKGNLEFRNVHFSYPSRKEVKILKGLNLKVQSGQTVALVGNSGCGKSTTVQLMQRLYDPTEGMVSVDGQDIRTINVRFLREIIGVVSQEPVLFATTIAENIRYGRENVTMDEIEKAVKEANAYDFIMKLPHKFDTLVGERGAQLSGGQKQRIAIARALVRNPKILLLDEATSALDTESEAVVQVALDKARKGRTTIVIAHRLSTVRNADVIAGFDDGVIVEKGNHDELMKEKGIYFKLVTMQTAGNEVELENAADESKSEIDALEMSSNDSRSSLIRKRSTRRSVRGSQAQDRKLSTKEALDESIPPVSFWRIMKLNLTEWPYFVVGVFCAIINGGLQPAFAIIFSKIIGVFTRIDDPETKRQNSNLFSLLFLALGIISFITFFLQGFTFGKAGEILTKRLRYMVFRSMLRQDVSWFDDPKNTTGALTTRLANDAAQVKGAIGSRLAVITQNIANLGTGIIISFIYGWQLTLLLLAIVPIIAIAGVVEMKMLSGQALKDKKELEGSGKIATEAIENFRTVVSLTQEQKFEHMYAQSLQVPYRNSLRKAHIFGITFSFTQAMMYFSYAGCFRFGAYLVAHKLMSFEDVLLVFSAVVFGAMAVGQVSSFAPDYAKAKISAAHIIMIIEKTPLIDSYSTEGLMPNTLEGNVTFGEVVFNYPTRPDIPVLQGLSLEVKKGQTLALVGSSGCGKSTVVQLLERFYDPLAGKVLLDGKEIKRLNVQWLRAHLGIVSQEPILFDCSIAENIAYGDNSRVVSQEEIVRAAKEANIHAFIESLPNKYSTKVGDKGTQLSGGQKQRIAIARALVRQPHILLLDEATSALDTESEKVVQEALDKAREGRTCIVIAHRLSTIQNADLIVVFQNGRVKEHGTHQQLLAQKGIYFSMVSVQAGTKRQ

For the molecule `COc1ccc(CCN(C)CCCC(C#N)(c2ccc(OC)c(OC)c2)C(C)C)cc1OC` (stereo not drawn), the “fractional inhibitory concentration index (FICI)” value in series [1] is on record as less than 0.5; in [2], less than 1; in series [3] it was less than 0.5; in series [4], less than 0.5.

With `CC1=C[C@@H]2[C@H](C1=O)[C@H](O)C(C)=C[C@H]1[C@@H]3C(C)(C)[C@]3(OC(=O)C(C)C)[C@H](OC(=O)c3ccccc3)[C@@H](C)[C@]21O` [EUPHODENDRIANE A], the IC30 with NCI-H460 [5] came to 15.7 µM; in the series with DLD-1, 13.3 µM; with NCI-H460 [6] it was 7 µM; in series [7], 33.2 µM. Also, the concentration for half-maximal inhibition (IC50) in the series on NCI-H460 [5] amounted to 26 µM; with DLD-1, 27.4 µM; in the series with NCI-H460 [6], 14.3 µM; in series [7], 60.1 µM.

With `C=C1[C@@H](OC(=O)C(C)C)[C@@H](OC(C)=O)[C@@H](OC(=O)c2cccnc2)C(C)(C)/C=C/[C@@H](C)C(=O)[C@@]2(O)C[C@H](C)[C@H](OC(=O)CC)[C@@H]2[C@H]1OC(C)=O` [EUPHODENDROPHANE A], the Ratio amounted to 3.2 in [8] and 2.1 in series [10]. Also, the concentration for an effect of 30% (IC30) in the series with NCI-H460 [5] is 26.6 µM; with DLD-1 it was 7.3 µM; in the series with NCI-H460 [6], 31 µM; in series [7] it was 74.7 µM. The IC50 in the series on NCI-H460 [5] is 44.8 µM; with DLD-1 it was 59.3 µM; with NCI-H460 [6], 46.6 µM; in series [7] it was 155 µM. For the same molecule, the entries for the “Ratio IC50” value in [9], in series [11] and in series [12] were 3, 19 and 19, respectively. Also, the “fractional inhibitory concentration index (FICI)” value in [1] is reported as less than 0.5; in [2] it was less than 0.5; in series [3], less than 1; in [4], less than 0.5.

Turning to `C=C1[C@@H](OC(=O)C(C)C)[C@@H](OC(C)=O)[C@@H](OC(=O)c2cccnc2)C(C)(C)/C=C/[C@@H](C)C(=O)[C@@]2(O)C[C@H](C)[C@H](OC(=O)C(C)C)[C@@H]2[C@H]1OC(C)=O` [EUPHODENDROPHANE B], the figures for the Ratio in [8] and in series [10] were 3 and 1.9, respectively. Besides, the IC30 with NCI-H460 [5] stood at 3.9 µM; in the series with DLD-1, 4.8 µM; in the series with NCI-H460 [6], 6.1 µM; in series [7], 6.8 µM. Further, the IC50 in the series on NCI-H460 [5] is 17.2 µM; in the series with DLD-1, 22.1 µM; in the series on NCI-H460 [6], 16.2 µM; in series [7], 108 µM. For the same molecule, the “Ratio IC50” value in series [9] worked out at 11; in series [11], 25; in series [12], 28. Moreover, the “fractional inhibitory concentration index (FICI)” value in series [1] is on record as less than 0.5; in series [2], less than 1; in series [3], less than 1; in series [4] it was less than 0.5.

As for `C=C1[C@@H](OC(C)=O)[C@@H](OC(=O)c2ccccc2)[C@@H](OC(C)=O)C(C)(C)/C=C/[C@@H](C)C(=O)[C@@]2(O)C[C@H](C)[C@H](OC(=O)C(C)C)[C@@H]2[C@H]1OC(C)=O` [EUPHODENDROPHANE D], the IC30 with NCI-H460 [5] amounted to 14.6 µM; in the series with DLD-1, 14.2 µM; with NCI-H460 [6], 11.7 µM; in series [7], 10.4 µM. The 50% inhibitory concentration (IC50) in the series with NCI-H460 [5] is 30.1 µM; with DLD-1, 42.7 µM; in the series with NCI-H460 [6], 21.3 µM; in [7], 52.6 µM.

As for `C=C1[C@@H](OC(=O)C(C)C)[C@@H](OC(=O)c2ccccc2)[C@@H](OC(C)=O)C(C)(C)/C=C/[C@@H](C)C(=O)[C@@]2(O)C[C@H](C)[C@H](OC(=O)CC)[C@@H]2[C@H]1OC(C)=O` [EUPHODENDROPHANE E], the 30% effect concentration (IC30) with NCI-H460 [5] amounted to 15.2 µM; with DLD-1, 13.7 µM; in the series on NCI-H460 [6] it was 8.3 µM; in series [7], 14.1 µM. Further, the IC50 with NCI-H460 [5] stood at 49.8 µM; with DLD-1, 37.9 µM; in the series with NCI-H460 [6] it was 21.9 µM; in series [7], 73.1 µM.

Consider `CC(=O)OC/C1=C/[C@H]2[C@@H](OC(C)=O)[C@](C)(OC(C)=O)C[C@]2(OC(C)=O)C(=O)[C@H](C)/C=C/C(C)(C)[C@H](OC(=O)c2cccnc2)[C@H](OC(C)=O)[C@@H]1OC(=O)C(C)C` [EUPHODENDROPHANE F], for which the IC30 is 51.9 µM in the series with NCI-H460 [5], 38.8 µM in the series on DLD-1, 4.8 µM in the series with NCI-H460 [6] and 27.3 µM in series [7]. In addition, the IC50 in the series on NCI-H460 [5] came out at 90.8 µM; with DLD-1 it was 75.3 µM; in the series on NCI-H460 [6], 14.8 µM; in [7], 65.5 µM.

Turning to `CC(=O)O[C@H]1C(=O)[C@@]2(C)[C@H]([C@H](OC(=O)c3ccccc3)[C@]3(O)C[C@H](OC(=O)[C@H](O)[C@@H](NC(=O)c4ccccc4)c4ccccc4)C(C)=C1C3(C)C)[C@]1(OC(C)=O)CO[C@@H]1C[C@@H]2O` [PACLITAXEL], the IC30 was determined as 0.44 µM with NCI-H460 [5], 0.023 µM in the series with DLD-1, 0.0036 µM in the series on NCI-H460 [6] and 0.049 µM in series [7]. The IC50 in the series on NCI-H460 [5] came out at 2.08 µM; in the series on DLD-1, 0.039 µM; with NCI-H460 [6], 0.0094 µM; in series [7] it was 0.09 µM.

Source of the values: ChEMBL document CHEMBL1821621, “Isolation and biological evaluation of jatrophane diterpenoids from Euphorbia dendroides” (J Nat Prod, 2011).
